According to the EternaBench riboswitch data:

Test system: MS2 coat protein
Assay: apparent Kd, MS2 coat protein; higher = weaker binding; RNA-MaP array
In short: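 Designed RNAs were transcribed in place on an Illumina sequencing chip from sequenced DNA templates. At room temperature and with or without input ligand, they were incubated with fluorescently labeled MS2 coat protein from 1.5 nM to 3 μM, for 0.8–1.5 h at the lowest and 10–20 min at the highest concentrations. Apparent Kd is the median of the binding-curve fits made per cluster, with designs measured on fewer than 10 clusters excluded.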

[1] = designed as: OFF switch for tryptophan, no ligand
[2] = ligand present: tryptophan, designed as: OFF switch for tryptophan
[3] = designed as: OFF switch for flavin mononucleotide, no ligand
[4] = ligand present: flavin mononucleotide, designed as: OFF switch for flavin mononucleotide
[5] = designed as: ON switch for flavin mononucleotide, no ligand
[6] = ligand present: flavin mononucleotide, designed as: ON switch for flavin mononucleotide
[7] = ligand present: theophylline, designed as: OFF switch for theophylline
[8] = designed as: ON switch for tryptophan, no ligand
[9] = ligand present: tryptophan, designed as: ON switch for tryptophan

Sequence: GGUGUUACGUCGGCCGCCACUAUACUACAUGAGGAUCACCCAUGUCAUCCCUUCAAUUGGUAGCCUAGGACCGGGACAGAAUUCG
- apparent Kd [1]: 43.4 nM
- apparent Kd [2]: 47.2 nM

Sequence: GUAGAGUCAGGAUAUGUCAACUGCUCUGUAAAGCUUGGUCGACAGAAGGGACAUGAGGAUCACCCAUGUGAAGG
- apparent Kd [3]: 34.1 nM
- apparent Kd [4]: 56.5 nM

Sequence: UAUACUACUGAGGAUAUCCAAUCCCAGAAACAAGGAGAAGGCAGUACAUGAGGAUCACCCAUGUUCCUCGACAU
- apparent Kd [3]: 43.1 nM
- apparent Kd [4]: 127 nM

Sequence: CACGAUCGUGAAGGAUAUCGACAUGAGGAUCACCCAUGUUACUCUUACAUCUAUGGUUCAAGUGCCGAGAAGGUCACAGAGGCA
- apparent Kd [3]: 13.8 nM
- apparent Kd [4]: 18 nM

Sequence: GGUUUUUCUGUUAGGAUAUUUCAUGACAGGCGAUGAAAGAAGGAACAUGAGGAUCACCCAUGUGUUUGAGAUAA
- apparent Kd [3]: 9.57 nM
- apparent Kd [4]: 10.6 nM

Sequence: UCGGUGUAAGAGAAGGAAGUGUUCGCAGGCCAAGGCUCAUUGGCUACAUGAGGAUCACCCAUGUCUUAGGAUAUCUGCGCUCCG
- apparent Kd [5]: 45.6 nM
- apparent Kd [6]: 16.7 nM

Sequence: UAGUAUGGCACAGGAUAUACAAUUAAUAUGCGGGUAGAAGGGUGGUAUCGACAUGAGGAUCACCCAUGUUAGGAAGAAACACAC
- apparent Kd [5]: 134 nM
- apparent Kd [6]: 78.2 nM

Sequence: CGCCCUAAAGAUAAGGAUAUUCAGUUAGUAACAUGAGGAUCACCCAUGUGCACAUUUCACUUGAUGAAGAAGGUAUCUGGAACAUU
- apparent Kd [5]: 8.27 nM
- apparent Kd [6]: 6.1 nM

Sequence: CCAGAUUUAGGAUAUACAUGAGGAUCACCCAUGUGGGAUUUAGUGCGGUUUAUGCAACGUAGAAGGAAAUCAGG
- apparent Kd [3]: 31.6 nM
- apparent Kd [4]: 71.4 nM

Sequence: GACAUGGGACAGAAGGCGCGUCACAUUUUUAUGCGAGGAUAUGUCACUACAUGAGGAUCACCCAUGUGAGUUGGGAUCUCGAAA
- apparent Kd [3]: 26.5 nM
- apparent Kd [4]: 64.1 nM

Sequence: GCUCGAGGGCAAGGAUAUAGGGAGAAACAACGCCUAGAAGGUGCACACAUGAGGAUCACCCAUGUUUCUCUAUGACGGAUCAUC
- apparent Kd [3]: 18.1 nM
- apparent Kd [4]: 17.3 nM

Sequence: ACGCGUUCACAGAAGGCCUACAAAAUUACAUUAGGAGGAUAUGUUACAUGAGGAUCACCCAUGUCAUGGCUGUGUCUCGGUAUC
- apparent Kd [3]: 30.8 nM
- apparent Kd [4]: 41.4 nM

Sequence: GGAAUGUGAGGAUAUGUUAAGAAGGCGCGACGUUGGGAGACACAGAAGGCACAUGAGGAUCACCCAUGUUAUGA
- apparent Kd [3]: 23.2 nM
- apparent Kd [4]: 31.1 nM

Sequence: GGUUCCUCAACGGCCGCCACUUACUGGAUUAGUGGACCUACUUGCAACAUGAGGAUCACCCAUGUAAGGACCGGGUUGCUCCCAA
- apparent Kd [1]: 68.2 nM
- apparent Kd [2]: 79.2 nM

Sequence: CAGGUUCGUACAGGAUAUGGUUACAUGAGGAUCACCCAUGUGCGGUGAGCUGAUUAGUGCACAGUCCAGAAGGGUAGGAUAACA
- apparent Kd [5]: 852 nM
- apparent Kd [6]: 684 nM

Sequence: AUAGAGGAUAAAGGAUAUGAGGUGAACAUCGAUUCAGAAGGUUAUCAGGAUACAUGAGGAUCACCCAUGUUUCCUUUGCUGUUG
- apparent Kd [5]: 38.5 nM
- apparent Kd [6]: 22.9 nM

Sequence: GGAGUUCUAGGAUAUAAUUCGUGGUACAUGAGGAUCACCCAUGUCGCUGAUGCAUCGCCUUUAGAAGGAGAGAUCU
- apparent Kd [3]: 9.03 nM
- apparent Kd [4]: 9.49 nM

Sequence: AACAGAAGACAGGAUAUUACUUAACCAGUAUUGUAAGAAGGGUCGACAUGAGGAUCACCCAUGUGAUCAUACUG
- apparent Kd [3]: 48.8 nM
- apparent Kd [4]: 47 nM

Sequence: CGGCAGAAAGUGAGGAUAUCGGUUGUAUGAGGAGACGAGAAGGCACAUGAGGAUCACCCAUGUUAGUAGUCCAC
- apparent Kd [3]: 9.54 nM
- apparent Kd [4]: 8.8 nM

Sequence: UAAUCCAACUCGUAAUGACAUGAGGAUCACCCAUGUGAGCGUGAGGAUAUUGUAAGCUAGGAGGUCAAGAAGGCACGCCAGGAG
- apparent Kd [3]: 9.1 nM
- apparent Kd [4]: 10 nM

Sequence: CACUAUGAGGUCGAUACCAGUACUGAGUUGUACAUGAGGAUCACCCAUGUAAAUGUUCGCUACCCUUGGCAGCGAUAACAUUGCA
- apparent Kd (designed as: ON switch for theophylline, no ligand): 430 nM
- apparent Kd (ligand present: theophylline, designed as: ON switch for theophylline): 554 nM

Sequence: GCAGGACAUGAGGAUCACCCAUGUGAUACUAUGACAGGAUAUGAUUGAAAACUUACUAGAACAGAAGGGUCGUGUA
- apparent Kd [5]: 94.3 nM
- apparent Kd [6]: 34.5 nM

Sequence: GGGACACAUGAGGAUCACCCAUGUUGAUGACUUUGAGGAUAUUAGCAAAUUCUGGUCCGCUAAGAAGGCAAGGAAG
- apparent Kd [5]: 18.8 nM
- apparent Kd [6]: 9.82 nM

Sequence: GGAAAACACAAGAAGGCGUCGGACUGGGCGAGACGAGGAUAUUGUAGCUCUAAUCGUGGACAGACAUGAGGAUCACCCAUGUCG
- apparent Kd [5]: 7.93 nM
- apparent Kd [6]: 6.18 nM

Sequence: GUUUUGCGAAUAGGAUAUAGUAAUGAUUCAGGAAGCCUGAACAUGAGGAUCACCCAUGUGCCAUCCUAGAAGGAUUCGCACGUG
- apparent Kd [5]: 359 nM
- apparent Kd [6]: 186 nM

Sequence: GACUACAUAGUCAGGAUAUGUGAUUAAUAAUAUCAACAGAAGGGACAUGAGGAUCACCCAUGUGUGCGAGUGGA
- apparent Kd [3]: 14.5 nM
- apparent Kd [4]: 33.2 nM

Sequence: AAGGAGGAGCAAGGAUAUCAGUGUAUACGCCACAUGAGGAUCACCCAUGUCCGGAGCGAGAUUCCUGAGAAGGUGCCGCCUAGC
- apparent Kd [5]: 7.25 nM
- apparent Kd [6]: 6.47 nM

Sequence: AAAGGUUGAGGAUAUCAUCCUCCAAACAUGAGGAUCACCCAUGUUGAUCUUCACGUACGAUGAGAAGGCAACACCU
- apparent Kd [3]: 585 nM
- apparent Kd [4]: 683 nM

Sequence: CCGGCGCGAUUAUGGGUUUGCUUUUACGAUACCAGCCGCGUUCCGGGCCCUUGGCAGCGUGUAACAUGAGGAUCACCCAUGUUCA
- apparent Kd [7]: 13.2 nM

Sequence: GUGAACGUCAAAGGAUAUGUCGGAACUGCUAGAACAGAAGGUUGGGAAUCGGAUUGGUUGCACAUGAGGAUCACCCAUGUUGAG
- apparent Kd [5]: 443 nM
- apparent Kd [6]: 264 nM

Sequence: GUGCACAUGAGGAUCACCCAUGUCUGUGUAUUCCUGCUACCAGAGGAUAUGGCGUGCGUAGCUUACCAGAAGGCUGGUUGUAUC
- apparent Kd [3]: 30 nM
- apparent Kd [4]: 13.4 nM

Sequence: GUCAACACAGUAGGAUAUCCAAUGCGUAAGCUCGGAGAAGGACUUAACUAGCAGUUUGAUCGACAUGAGGAUCACCCAUGUAAU
- apparent Kd [3]: 11.3 nM
- apparent Kd [4]: 9.96 nM

Sequence: CGCCCGUACUCAGGAUAUCGAAGUACGAGCCAAAUUAUGUCGGACAUGAGGAUCACCCAUGUGGGCGAGAAGGGAGAACGUGCG
- apparent Kd [3]: 29.4 nM
- apparent Kd [4]: 16.4 nM

Sequence: GCUGAUAUCAAGAAGGCGAUCAGGGAAUAAGAGACAUGAGGAUCACCCAUGUACGCCAUUUGUAUCGAGGAUAUUGAAAAUAGG
- apparent Kd [5]: 24.4 nM
- apparent Kd [6]: 7.42 nM

Sequence: AAAGAACAAGGAUAUACAUGAGGAUCACCCAUGUCACAGAUAGUAGAACCACAAGCAUGUAGAAGGUGAGUCUA
- apparent Kd [3]: 11.5 nM
- apparent Kd [4]: 9.61 nM

Sequence: GUCUGGUCAGGAUAUUCGAGGUGUAACAUGAGGAUCACCCAUGUUUCUUAGCUAGAGGCCGAAGAAGGGACGGGUA
- apparent Kd [3]: 11.4 nM
- apparent Kd [4]: 10.1 nM

Sequence: UUACACAUGAGGAUCACCCAUGUCUGGGAGCGAGGACCGGUACGGCCGCCACUCGAAUUGUCAGGGCUAUGCCGGACGAUGCAUC
- apparent Kd [8]: 17.1 nM
- apparent Kd [9]: 21.1 nM

Sequence: GGACGCCAUAUAGAGGAUAUUAAUGUCGACACAUGAGGAUCACCCAUGUCCCACUCGGGCGAACAUAAGAAGGCUAAUCAGACGUA
- apparent Kd [5]: 14.5 nM
- apparent Kd [6]: 10.5 nM

Sequence: AUUAACAUGAGGAUCACCCAUGUUUGUCUCCGAGGACCGGUACGGCCGCCACUCGCAGGUUGGAGUCGCUAUAUGGGCGUUCACU
- apparent Kd [8]: 44.6 nM
- apparent Kd [9]: 34.9 nM

Sequence: CGGGUAACCGAGAAGGACUUAAGACUACGUUAAGUAGGAUAUCGAUUUGUUACAUGAGGAUCACCCAUGUCUGGUCUUGACCGC
- apparent Kd [3]: 8.66 nM
- apparent Kd [4]: 9.67 nM

Sequence: AGACAAAAGGAGAAGGAGGUAAAGAUAUAAAGGUGAAGUAAUGGACAUGAGGAUCACCCAUGUACCUAGGAUAUCCAGGGCGAU
- apparent Kd [3]: 26.8 nM
- apparent Kd [4]: 33.6 nM

Sequence: AAUUGUGCAGGAUAUUCACAGGUGAACAUGAGGAUCACCCAUGUAGCAUGAGGUGUAAUCGAAGAAGGGCAGGUCC
- apparent Kd [3]: 109 nM
- apparent Kd [4]: 72.8 nM

Sequence: AUAACUGCAGGAUAUACAGGAACGCCUAGAAGGAUCCUGGAACAUGAGGAUCACCCAUGUAGAAGGGCACGUUU
- apparent Kd [3]: 12.3 nM
- apparent Kd [4]: 14.4 nM

Sequence: GCCAAGCAGGGAGGAUAUACAGGCAAUAAGUGAUUAGAAGAACAAAACAUGAGGAUCACCCAUGUGAAGAAGGCCCAUUCGGAA
- apparent Kd [3]: 12.1 nM
- apparent Kd [4]: 10.9 nM

Sequence: UGAUCUGGCGGAGGAUAUAUGCCAGUAAAACUGAUAGAAGGCCGUGAUAUAACAUGAGGAUCACCCAUGUGAGCUCCUUAGCGA
- apparent Kd [3]: 20.5 nM
- apparent Kd [4]: 18.1 nM

Sequence: UAGCGAUCUCGUUAAAGGAUCCCAUUUGAUACCAGAGAACUUUGCCUCCCUUGGCAGCAAGUGACAUGAGGAUCACCCAUGUUGA
- apparent Kd (designed as: OFF switch for theophylline, no ligand): 16.2 nM
- apparent Kd [7]: 23.9 nM

Sequence: GGUGAUUUCCGACGUUUACAUGAGGAUCACCCAUGUAGGUAGAAGGAUAUGUGUAAAAUUGAUAAACAGAAGGUCUUCCGAAUA
- apparent Kd [3]: 12.2 nM
- apparent Kd [4]: 49.3 nM
